# Assay outcomes (PubChem BioAssay)
# miR-122 sensor = miR-122 inhibition in Huh7 cells | Huh7 miR-122 Renilla luciferase sensor, 48 h; neutral wells = 0, positive control = 100 | activation (reporter increase), % at 12.5 µM | hit rate 0.3% among 340,000 | AID 602342;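 active means mean replicate activation score at least 90 and every replicate individually at or above 90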;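 further: higher luciferase means less miR-122 activity so hits act as miR-122 inhibitors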
# PGC1a acetyl inh = PGC1a acetylation modulation, inhibitor mode. U2OS PGC1a acetylation, AlphaScreen anti-acetyl-lysine; with virally co-expressed GCN5 acetyltransferase. hit rate 0.17% among 350,000. inhibition, % at 15.6 µM;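 active means every replicate shows inhibition of at least 40%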;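 further: 0% = neutral control wells and 100% = positive control wells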
# CFTR F508del cor = CFTR F508del correction in bronchial cells; CFBE cells, YFP halide quenching; stimulated with forskolin plus potentiator P3; % fluorescence drop versus neutral controls; activity (quench increase), % at 7.58 µM; hit rate 0.36% among 350,000;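 active means mean added fluorescence quench of at least 8% versus neutral control, with both replicates also reaching 8%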;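 further: cells transiently co-express mutant CFTR-F508del with the halide-sensitive YFP; corrector assay measuring rescue of mutant channel to the surface after 24 h compound exposure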
# ARNT TACC3 PPI = disruptors of human ARNT/TACC3 interaction; Q9Y6A5; AlphaScreen His-ARNT PAS-B/GST-TACC3 binding, luminescence; TACC3 fragment carries E629A point mutation; inhibition, % at 9.99 µM; hit rate 0.66% among 390,000; AID 623870;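 active means mean inhibition of replicates at least 50% and at least half of replicates each reaching 50%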;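 further: 0% = complete ARNT plus TACC3 wells and 100% = ARNT alone without TACC3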
# CAL PDZ FP-1 = inhibitors of human CAL PDZ peptide binding | Q9HD26 | purified CAL PDZ, TMR-peptide fluorescence polarization, 1 h | inhibition, % at 24.9 µM | hit rate 0.92% among 300,000 | AID 602252;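 active means mean inhibition of at least 30% with at least half of replicates also reaching 30%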;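 further: 0% = DMSO neutral control and 100% = excess unlabeled competitor peptide PRC23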
# CAL PDZ FP-2 = blocks peptide binding to human CAL PDZ domain. purified CAL PDZ, TMR-peptide fluorescence polarization, 1 h. inhibition, % at 20 µM. hit rate 0.02% among 330,000. AID 504414;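 active means highest replicate inhibition of at least 40%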;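 further: plate controls were DMSO neutral control wells for no effect and unlabeled competitor peptide control wells for full effect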
#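 Material: tagged CAL PDZ domain; buffer or medium: 25 mM sodium phosphate pH 7.4, 150 mM NaCl, TCEP, IgG, Thesit; compound dosing: single point, 20 µM; schedule: 1 h incubation at room temperature before polarization reading; measured by: FP readout, S and P plane fluorescence; read-out basis: percent inhibition from loss of millipolarization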
# ARNT Alpha ctr-1 = interferes with AlphaScreen signal, flagging false ARNT-TACC3 hits. shares compounds with ARNT TACC3 PPI. His-ARNT PASB-GST AlphaScreen artifact counter-screen, luminescence. AC50, µM (titrated, usually from 68 µM), without a hit: at the highest dose activity change, negative = signal decrease. hit rate 50% among 1,200;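 active means every separate test run was called active for a drop in luminescence, with AC50 within twice the top valid dose, actives reach about 71 µM in these data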
# ARNT Alpha ctr-2 = produces AlphaScreen artifacts in ARNT-TACC3 counter-screen; AC50, µM; hit rate 70% among 45; shares compounds with ARNT TACC3 PPI; Dual-tagged His-ARNT PASB-GST AlphaScreen artifact counter-screen;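 active means luminescence drop, with half-maximal potency fitted within twice the sample's top valid dose, cut at about 70 µM in these data; inactive means the rest, including signal moving the wrong way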
# Starred values were filed as active, the others as inactive; / = no result shown; [ ] = dose if it differs, or a comment. A selection: hits, their analogues and other compounds. The true share with any hit is near 1.7%.
SMILES,miR-122 sensor,PGC1a acetyl inh,CFTR F508del cor,ARNT TACC3 PPI,CAL PDZ FP-1,CAL PDZ FP-2,ARNT Alpha ctr-1,others
O=C(CC(NCc1ccccn1)C(=O)O)Nc1ccccc1Cl (stereo not given),18.1,19.4,-3.2,51.1*,13.0,0.4,13.5µM*,
COC(=O)c1c(N)n(-c2ccc(NC(C)=O)cc2)c2nc3ccccc3nc12,-6.2,-0.4,/,13.8*,2.6,-1.9,-18.3%,
COc1cc(CNCc2ccccn2)ccc1OCc1cccc(Cl)c1,-3.8,-8.5,-1.8,53.2*,-1.7,-2.2,-30.9%,
CO[C@@H]1CN(C)C(=O)c2cc(NC(=O)C3CCCC3)ccc2OC[C@@H](C)N(S(C)(=O)=O)C[C@@H]1C,3.4[16.7 µM],7.1,0.5,0.9,/,/,/,
Cc1ccc(S(=O)(=O)N[C@H]2CC[C@H](CCNC(=O)C3CC3)O[C@@H]2CO)cc1,/,-12.2,0.2,5.4,/,/,/,
Oc1ccc(/C=N/Nc2ccc(Cl)nn2)c(O)c1O,/,/,2.0,55.3*,-4.5,-2.1,4.5µM*,
O=C(c1cc(-c2ccccc2)on1)N1CCc2cccnc21,/,/,/,/,/,/,-7.9%[38 µM],
CC1=CC(C)(C)N(C(=O)c2ccccc2)c2ccc(C)cc21,-2.4,-13.4,/,-0.9,-4.4,-2.0,/,
Fc1ccc(COc2cccc3cccnc23)cc1,-3.4,-2.2,-0.8,/,1.2,-1.3,/,
COCC(=O)N(C)C[C@@H]1Oc2ncc(C#CC(C)(C)O)cc2C(=O)N([C@@H](C)CO)C[C@@H]1C,9.8[16.7 µM],-0.1,2.2,-5.3,/,/,/,
COc1cccc(S(=O)(=O)N[C@H]2CC[C@@H](CC(=O)NC3CCC3)O[C@@H]2CO)c1,/,15.9,-2.3,-2.3,/,/,/,
COc1cccc(S(=O)(=O)N[C@H]2CC[C@H](CC(=O)NCc3ccncc3)O[C@@H]2CO)c1,-14.2[16.7 µM],-3.7,0.6,-16.8,/,/,/,
NS(=O)(=O)c1ccc(CCNC(=O)COC(=O)c2ccc([N+](=O)[O-])o2)cc1,/,1.2,2.9,71.4*,9.9,0.7,-10.3%,
O=C(CSc1ccc(-c2ccccn2)nn1)N1CCCC1,/,-17.0,0.7,84.9*,-2.6,0.0,48.1µM*,ARNT Alpha ctr-2=23.2*
COC(=O)c1ccc(C2/C(=C(\O)c3cccc(OC)c3)C(=O)C(=O)N2CCCN2CCOCC2)cc1 (stereo not given),/,/,/,-0.1,-5.3,-3.6,/,
C[C@H](CO)N1C[C@H](C)[C@H](CN(C)CC2CC2)Oc2cc(-c3ccc(C#N)cc3)ccc2S1(=O)=O,-2.1[16.7 µM],/,1.3,5.5,/,/,/,
O=C(C[C@H]1C=C[C@H](NC(=O)Nc2ccc(F)cc2)[C@@H](CO)O1)NCc1ccccn1,/,6.3,-0.9,-4.7,/,/,/,
O=C(CSc1ccc(-c2ccccn2)nn1)c1ccccc1,/,-24.7,-0.5,74.6*,-1.0,-3.1,14.7µM*,
CC(C)(C)c1ccc(C(=O)NNc2cc(N3CCCCC3)nc(N3CCCCC3)n2)cc1,5.9,-13.9,/,-2.1,-4.2,-0.8,/,
O=C(C[C@@H]1CC[C@H](NC(=O)CN2CCOCC2)[C@H](CO)O1)NCCc1ccncc1,11.8[16.7 µM],-9.1,0.7,56.8*,/,/,5.5%[38 µM],
COc1ccc(-c2cc(NCc3ccccn3)n3ncnc3n2)cc1,-0.5,11.4,/,52.4*,-5.7,-4.9,-0.7%,
O=C(N[C@@H]1CC[C@H](CCn2cc(-c3ccccn3)nn2)O[C@@H]1CO)c1cccnc1,/,-0.5,2.9,89.0*,/,/,33.5µM*,
CO[C@@H]1CN(C)C(=O)c2cc(NS(=O)(=O)CC(F)(F)F)ccc2OC[C@@H](C)N(C(=O)c2ccc3c(c2)OCO3)C[C@@H]1C,/,-2.2,-3.4,51.3*,/,/,22.3µM*,
Cc1noc(NS(=O)(=O)c2ccc(NC(=O)c3ccc(OC(C)C)cc3)cc2)c1C,/,/,-0.5,0.0,-4.3,-2.0,/,
Oc1ccc(CN2CCc3ccccc3C2)c2cccnc12,-25.7,/,/,67.0*,-1.1,-1.2,3.72µM*,
SMILES,miR-122 sensor,PGC1a acetyl inh,CFTR F508del cor,ARNT TACC3 PPI,CAL PDZ FP-1,CAL PDZ FP-2,ARNT Alpha ctr-1,others
Cc1nc2ccccc2n1CC(=O)c1ccc(O)c(O)c1,-2.6,/,-2.5,57.1*,-3.3,-0.2,1.4%,
O=C1CN(S(=O)(=O)c2ccccc2)C[C@@H]2[C@H](c3ccc(C#Cc4ccccc4)cc3)[C@H](CO)N12,/,-7.9,4.5,/,/,/,/,
CCN(CC)c1ccc(/C=N/Nc2ccc(C)cc2)c(O)c1,7.7,/,0.2,11.1,-3.2,-1.8,/,
C[C@@H]1CN([C@H](C)CO)C(=O)c2cc(NC(=O)Cn3cnnn3)ccc2O[C@@H]1CN(C)Cc1ccncc1,-2.5[16.7 µM],-0.2,2.0,-8.1,/,/,/,
O=C(N[C@H]1CC[C@@H](CCn2cc(-c3ccccn3)nn2)O[C@@H]1CO)c1cccnc1,/,1.0,1.2,83.2*,/,/,52.5µM*,
c1ccc(-c2ccncc2)nc1,22.7,-10.4,-0.7,0.4,-3.5,-0.1,/,
C[C@@H]1CN([C@H](C)CO)C(=O)c2cc(NS(=O)(=O)c3ccc(F)cc3)ccc2O[C@@H](C)CCCCO[C@@H]1CN(C)S(C)(=O)=O,4.6[16.7 µM],7.5,-3.0,-7.8,/,/,/,
O=C(NC(C(=O)N/N=C/c1cccc2ccccc12)c1n[nH]c(=O)c2ccccc12)c1ccccc1 (stereo not given),0.6,-12.2,/,3.6,-4.1,-0.8,/,
O=C(Cc1cccnc1)N1CC2(C1)[C@H](c1ccccc1)[C@@H](CO)N2C(=O)C1CCCCC1,/,8.4,-0.4,/,/,/,/,
O=S(=O)(N[C@H]1CC[C@@H](CCn2cc(-c3ccccn3)nn2)O[C@H]1CO)c1cccc(Cl)c1,-3.6[16.7 µM],-9.7,2.1,70.2*,/,/,31.9µM*,
O=C(CSc1ccc(-c2cccc([N+](=O)[O-])c2)nn1)N1CCCCCC1,-6.5,-4.5,0.4,-0.3,-0.4,0.6,/,
CO[C@H]1CN(C)C(=O)c2cc(NC(C)=O)ccc2OC[C@H](C)N(C(=O)c2ccc(F)cc2)C[C@@H]1C,/,-1.9,-1.0,-1.4,/,/,/,
O=C(COC(=O)c1ccc([N+](=O)[O-])o1)NCc1ccccc1,/,/,-0.7,19.8*,-2.6,-0.6,-7.7%,
Cc1nnc(SCC(=O)Nc2nnc(-c3ccccc3)o2)s1,/,/,-9.1,55.6*,-5.5,-0.8,-31.3%,
COc1ccc(-c2cnc3c(c2)C(=O)N([C@H](C)CO)C[C@@H](C)[C@H](CN(C)Cc2cccnc2)O3)cc1,8.5[16.7 µM],2.3,0.3,108.4*,/,/,-2.6%[38 µM],
Cc1noc(C)c1NC(=O)Nc1ccc2c(c1)C(=O)N([C@H](C)CO)C[C@@H](C)[C@@H](CN(C)S(=O)(=O)c1ccccc1)O2,-1.3[16.7 µM],-9.3,-1.3,/,/,/,/,
